What all share (format): functional
The subject of assay [1] is Penicillium chrysogenum. In words: Antifungal activity against Penicillium notatum sp. at 500 ug after 24 hrs by paper disc technique relative to control. An outline of the steps: (§1)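 Potato dextrose agar plates: sterilized base layer overlaid with seeded medium (cooled to 40 °C, spore suspension from ten-day cultures of A. niger, A. flavus, P. notatum and Rhizopus species added), chilled before use. Disc diffusion, incubation at 28 °C; zone read after 24 h from disc centre. I% = (C − T)/C × 100 (C, zone diameter in check; […]). Fluconazole (500 and 1000 µg/ml) as standard.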

Assay [2] relates to Aspergillus niger. Description: Antifungal activity against Aspergillus niger at 500 ug after 24 hrs by paper disc technique. The note with it: read-out: IZ. Summed up:
as §1

Assay [3] concerns Penicillium chrysogenum. In words: Antifungal activity against Penicillium notatum sp. at 1000 ug after 24 hrs by paper disc technique relative to control. Summed up:
as §1

In assay [4] the test system is Aspergillus flavus. In words: Antifungal activity against Aspergillus flavus at 1000 ug after 24 hrs by paper disc technique. As to conditions: read-out: IZ. Summed up:
as §1

Assay [5] concerns Aspergillus flavus. Description: Antifungal activity against Aspergillus flavus at 500 ug after 24 hrs by paper disc technique. As to conditions: read-out: IZ. Summed up:
as §1

The test system of assay [6] is Aspergillus flavus. In words: Antifungal activity against Aspergillus flavus at 1000 ug after 24 hrs by paper disc technique relative to control. Summed up:
as §1

Assay [7] has as its system Aspergillus niger. In words: Antifungal activity against Aspergillus niger at 1000 ug after 24 hrs by paper disc technique. As to conditions: read-out: IZ. An outline of the steps: as §1
Assay [8] has as its system Rhizopus. In words: Antifungal activity against Rhizopus sp. at 1000 ug after 24 hrs by paper disc technique. As to conditions: read-out: IZ. An outline of the steps: as §1
For assay [9], the system named is Aspergillus niger. In words: Antifungal activity against Aspergillus niger at 1000 ug after 24 hrs by paper disc technique relative to control. Summed up: as §1
Assay [10] deals with Rhizopus. Description: Antifungal activity against Rhizopus sp. at 1000 ug after 24 hrs by paper disc technique relative to control. Summed up: as §1
Assay [11] relates to Aspergillus niger. Description: Antifungal activity against Aspergillus niger at 500 ug after 24 hrs by paper disc technique relative to control. Summed up: as §1
Assay [12] deals with Penicillium chrysogenum. Description: Antifungal activity against Penicillium notatum sp. at 500 ug after 24 hrs by paper disc technique. As to conditions: read-out: IZ. Summed up:
as §1

Assay [13] concerns Rhizopus. Description: Antifungal activity against Rhizopus sp. at 500 ug after 24 hrs by paper disc technique relative to control. Summed up: as §1
Assay [14] deals with Aspergillus flavus. Description: Antifungal activity against Aspergillus flavus at 500 ug after 24 hrs by paper disc technique relative to control. Summed up: as §1
Assay [15] relates to Rhizopus. Description: Antifungal activity against Rhizopus sp. at 500 ug after 24 hrs by paper disc technique. As to conditions: read-out: IZ. An outline of the steps: as §1
Assay [16] concerns Penicillium chrysogenum. Description: Antifungal activity against Penicillium notatum sp. at 1000 ug after 24 hrs by paper disc technique. The note with it: read-out: IZ. Summed up:
as §1

On to `C1=Nn2c(nnc2-c2ccccc2)Nc2nc3ccccc3cc21`, for which the Activity in the assay on Penicillium chrysogenum [1] was found to be 73.33%; in the assay on Penicillium chrysogenum [3] it was 90%; with Aspergillus flavus [6] it was 70%; with Aspergillus niger [9], 71.66%; in the assay with Rhizopus [10], 50%; in the assay on Aspergillus niger [11], 53.33%. Also, the Activity in the assay with Rhizopus [13] amounted to 50%; in the assay with Aspergillus flavus [14], 53.33%. In addition, the zone of inhibition at 500 µg/disc is 39 mm in the assay with Aspergillus niger [2], 32 mm in the assay with Aspergillus flavus [5], 44 mm with Penicillium chrysogenum [12] and 30 mm with Rhizopus [15]. In addition, the zone of inhibition at 1000 µg/disc in the assay on Aspergillus flavus [4] came to 45 mm; in the assay on Aspergillus niger [7] it was 43 mm; in the assay on Rhizopus [8], 30 mm; in the assay on Penicillium chrysogenum [16], 54 mm.
Regarding `O=[N+]([O-])c1ccc(-c2nnc3n2N=Cc2cc4ccccc4nc2N3)cc1`, the Activity in the assay with Penicillium chrysogenum [1] is listed as 71.66%; with Penicillium chrysogenum [3], 86.66%; in the assay on Aspergillus flavus [6], 60%; with Aspergillus niger [9], 63.33%; in the assay with Rhizopus [10], 43.33%; with Aspergillus niger [11] it was 33.33%. The Activity in the assay on Rhizopus [13] came to 41.66%; in the assay with Aspergillus flavus [14] it was 60%. Moreover, the zone of inhibition at 500 µg/disc in the assay on Aspergillus niger [2] came to 22 mm; in the assay on Aspergillus flavus [5], 36 mm; in the assay on Penicillium chrysogenum [12], 43 mm; with Rhizopus [15], 25 mm. The zone of inhibition at 1000 µg/disc in the assay with Aspergillus flavus [4] turned out to be 36 mm; in the assay with Aspergillus niger [7] it was 38 mm; with Rhizopus [8], 26 mm; with Penicillium chrysogenum [16] it was 52 mm.
Turning to `Cc1ccc2nc3c(cc2c1)C=Nn1c(nnc1-c1ccccc1Cl)N3`, the Activity with Penicillium chrysogenum [1] came to 73.33%; in the assay with Penicillium chrysogenum [3] it was 70%; with Aspergillus flavus [6] it was 53.33%; in the assay with Aspergillus niger [9], 71.66%; in the assay with Rhizopus [10] it was 53.33%; in the assay on Aspergillus niger [11], 40%. The Activity is reported as 46.66% with Rhizopus [13] and 70.66% in the assay with Aspergillus flavus [14]. In addition, the zone of inhibition at 500 µg/disc with Aspergillus niger [2] is 24 mm; in the assay on Aspergillus flavus [5], 42 mm; in the assay on Penicillium chrysogenum [12] it was 44 mm; in the assay on Rhizopus [15], 28 mm. In addition, the zone of inhibition at 1000 µg/disc is 32 mm in the assay on Aspergillus flavus [4], 43 mm in the assay with Aspergillus niger [7], 32 mm in the assay on Rhizopus [8] and 42 mm with Penicillium chrysogenum [16].
For `Cc1ccc2nc3c(cc2c1)C=Nn1c(nnc1-c1ccc([N+](=O)[O-])cc1)N3`, the Activity with Penicillium chrysogenum [1] turned out to be 80%; with Penicillium chrysogenum [3] it was 70%; with Aspergillus flavus [6], 81.66%; with Aspergillus niger [9], 66.66%; in the assay on Rhizopus [10], 50%; in the assay on Aspergillus niger [11], 56.66%. The Activity turned out to be 33.33% with Rhizopus [13] and 71.66% in the assay with Aspergillus flavus [14]. Also, the zone of inhibition at 500 µg/disc came to 34 mm in the assay with Aspergillus niger [2], 43 mm in the assay with Aspergillus flavus [5], 48 mm in the assay on Penicillium chrysogenum [12] and 20 mm with Rhizopus [15]. Also, the zone of inhibition at 1000 µg/disc worked out at 49 mm with Aspergillus flavus [4], 40 mm with Aspergillus niger [7], 30 mm in the assay with Rhizopus [8] and 42 mm in the assay with Penicillium chrysogenum [16].
As for `OC(Cn1cncn1)(Cn1cncn1)c1ccc(F)cc1F` [FLUCONAZOLE], the Activity in the assay with Penicillium chrysogenum [1] is 86.66%; in the assay with Penicillium chrysogenum [3], 90%; in the assay with Aspergillus flavus [6], 70%; in the assay on Aspergillus niger [9], 80%; in the assay on Rhizopus [10] it was 70%; in the assay on Aspergillus niger [11] it was 70%. The Activity in the assay with Rhizopus [13] was 63.33%; with Aspergillus flavus [14] it was 58.33%. For the same compound, the zone of inhibition at 500 µg/disc in the assay on Aspergillus niger [2] was 42 mm; in the assay with Aspergillus flavus [5], 35 mm; with Penicillium chrysogenum [12] it was 52 mm; in the assay with Rhizopus [15] it was 38 mm. Besides, the zone of inhibition at 1000 µg/disc was 42 mm in the assay with Aspergillus flavus [4], 48 mm with Aspergillus niger [7], 42 mm in the assay on Rhizopus [8] and 54 mm in the assay on Penicillium chrysogenum [16].

(Values after ChEMBL document CHEMBL1806379, “Efficient synthesis of antifungal active 9-substituted-3-aryl-5H,13aH-quinolino[3,2-f][1,2,4]triazolo[4,3-b][1,2,4]triazepines in ionic liquids” (2011).)
